Screening results deposited in PubChem BioAssay by several laboratories.
FLuc stim CS: firefly luciferase counter-screen for stimulation assays; ATPlite luciferase biochemical, luminescence, 10 min; 0 = ATP-free wells, 1 = DMSO control; P08659; AID 1027; 200,000 tested, under 10 active; activation factor at 10 µM;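 active means luciferase activation factor, scaled between plate controls, of at least 2 with compound at 10 µM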
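System: luciferase plus luciferin reagent, cell-free; medium: PBS as buffer for the ATP substrate; dosing: test compounds dosed from 2 mM stocks in 100% DMSO; timing: 10 min post-reagent at room temperature; measured by: luminescence measurement of luciferase light output; evaluation: luciferase activation, seen as luminescence increase over controls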
ABCB1 inh: inhibitors of human ABCB1 transporter, ABCG2 counter-screen; P08183; CCRF-Adr cells, JC-1 efflux, flow cytometry; inhibition, % at 6.6 µM; 0.067% of 190,000 active; AID 1326; in the data active means inhibition above about 40%;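 further: 0% = vehicle and 100% = reference inhibitor; higher value means more JC-1 retained so stronger ABCB1 efflux block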
ABCG2 block: blocks JC-1 efflux by human ABCG2 transporter; inhibition, % at 6.6 µM; 0.1% of 190,000 active; Q9UNQ0; AID 1325; IgMXP3 cells, flow cytometry;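 active means inhibition above 80%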;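 further: 0% = DMSO and 100% = nicardipine control wells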
Target sequence (Q9UNQ0 whole entry, looked up): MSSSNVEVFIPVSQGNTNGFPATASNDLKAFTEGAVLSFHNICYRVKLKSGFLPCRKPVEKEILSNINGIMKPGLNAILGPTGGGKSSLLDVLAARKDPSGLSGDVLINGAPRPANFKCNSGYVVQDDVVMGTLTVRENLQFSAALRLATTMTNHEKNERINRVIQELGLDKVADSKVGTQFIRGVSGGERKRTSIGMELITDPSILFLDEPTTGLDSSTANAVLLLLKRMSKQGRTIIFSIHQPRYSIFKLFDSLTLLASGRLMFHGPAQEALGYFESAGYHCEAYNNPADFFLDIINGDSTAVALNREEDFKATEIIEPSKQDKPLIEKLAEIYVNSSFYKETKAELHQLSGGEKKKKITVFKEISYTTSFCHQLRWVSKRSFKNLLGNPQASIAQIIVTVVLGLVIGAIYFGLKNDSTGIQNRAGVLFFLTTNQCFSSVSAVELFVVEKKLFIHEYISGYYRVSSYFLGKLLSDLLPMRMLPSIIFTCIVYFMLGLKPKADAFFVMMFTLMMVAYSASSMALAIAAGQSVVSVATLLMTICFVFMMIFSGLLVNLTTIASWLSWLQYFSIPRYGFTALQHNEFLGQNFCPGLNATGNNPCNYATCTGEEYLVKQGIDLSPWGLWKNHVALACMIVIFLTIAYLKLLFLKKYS
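Times: 10 min at 25 °C | Test system: Two drug-resistant human cell lines, ABCG2 and ABCB1 | Quantity: 3 million cells/mL final, two lines in 1:1 ratio | Signal: Flow cytometry, 530 nm JC-1 signal | Dosing: Compound at 6.6 µM | Controls: Nicardipine and DMSO wells | Reagent: JC-1 as fluorescent efflux pump substrate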
ABCB6 inh MLPCN: human ABCB6 transporter inhibition. AID 602162. K562-ABCB6 porphyrin accumulation, flow cytometry, 1 h; hits give low values. 0.19% of 360,000 active. fluorescence ratio to DMSO, % at 10 µM;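 active means fluorescence ratio to DMSO below 75%, the collection mean minus 3 SD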;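 further: signal is porphyrin accumulated inside mitochondria; 100% equals median channel fluorescence of DMSO control wells; lower ratio means ABCB6 inhibition with less porphyrin fluorescence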
FLuc inh counter: counter-screen for luciferase assay inhibitors: firefly luciferase inhibition | AID 1006 | P08659 | ATPLite firefly luciferase biochemical luminescence, 10 min | 1.5% of 200,000 active | inhibition, % at 10 µM;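 active means inhibition above about 50% when tested at 10 µM, limit read from the data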
Diaph act CS: activates diaphorase or chemically reduces, flagging diaphorase assay artifacts; Diaphorase/resazurin coupled assay, resorufin fluorescence, 16 min; hits give high values; 1 = vehicle wells, 0 = NADH-free wells; 0.005% of 190,000 active; activation factor at 20 µM;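 active means diaphorase activity raised at least twofold by the compound at 20 µM; inactive means activation factor below 2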
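Material: purified diaphorase enzyme from Clostridium kluyveri / Medium: HEPES pH 7.4 buffer with MgCl2 and Tween 20 / Schedule: enzyme reaction of 16 min at room temperature / Measured by: resorufin fluorescence, excitation 544 nm, emission 590 nm / Evaluation: rise in resorufin formation, marking diaphorase activation or chemical reduction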
ABCB6 blocker 1: human ABCB6 transporter inhibition; shares compounds with ABCB6 inh MLPCN; K562-ABCB6 porphyrin accumulation, flow cytometry, 1 h; hits give low values; ratio response (% of DMSO), % at 10 µM; 700 tested, under 10 active;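 active means repeat-averaged ratio response below 75% of DMSO, the collection mean minus 3 SD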;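 further: median porphyrin fluorescence at 575 nm with 488 nm excitation from mitochondria; lower ratio means less porphyrin signal so ABCB6 inhibition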
Active calls of the source: *; . = not tested or not shown. This excerpt belongs to a sample that is enriched for hits.

SMILES	FLuc stim CS	ABCB1 inh	ABCG2 block	ABCB6 inh MLPCN	FLuc inh counter	Diaph act CS	ABCB6 blocker 1
Cc1cc(C)c(Cc2c(C)nc3c(C(=O)NCc4ccco4)cnn3c2C)c(C)c1	1.1	2	23	95	-7	1	99
CCOC(=O)CNC(=O)CCc1nnc2ccc(N3CCC(C)CC3)nn12	.	.	.	98	.	.	99
CCCOc1ccc(-c2nc(=S)[nH][nH]2)cc1	1	0	0	69*	3	0.9	99
Cc1ccc(C(C)NC(=S)NC2CCCCC2)c(C)c1 (centres undefined)	.	.	.	95	.	.	.
Cc1cc(/C=N/NC(=O)c2ccccn2)c(C)n1-c1cccc([N+](=O)[O-])c1	0.9	0	2	97	11	0.9	.
CC(C(=O)NCC1(c2ccccc2)CCCC1)N1CCOCC1 (centres undefined)	1.1	0	-1	60*	-9	1	102
COc1ccc(S(=O)(=O)N2CCN(CCc3ccccc3)CC2)cc1	.	.	.	96	.	.	.
CC1(C(=O)NS(=O)(=O)c2ccc(F)cc2F)CCN1C(=O)CCc1ccc(Cl)cc1Cl (centres undefined)	.	.	.	101	.	.	100
CC(C(=O)NC1CCCC1)N1CCN(Cc2ccccc2)CC1 (centres undefined)	1	0	1	93	-1	1.1	.
CCCCOCCCNCc1cccn1CCN1CCOCC1	.	.	.	66*	.	.	100
Cc1ccc(-c2cc(C(F)(F)F)c(C#N)c(SCCC#N)n2)o1	1	0	1	71*	-4	0.9	103
CC(C)c1ccc(OCc2cccc(C(=O)N/N=C/c3cccnc3)c2)cc1	0.6	0	9	100	42	0.8	.
Cc1cccc(S(=O)(=O)NC(=O)C2(C)CCN2C(=O)Cc2ccccc2)c1 (centres undefined)	.	.	.	99	.	.	102
COc1cc2[nH]c(C)c(-c3ccccc3)c(=O)c2cc1Cl	.	.	.	91	.	.	.
COc1ccc(CCNC(=O)COC(=O)/C=C/c2ccc(OCC#N)c(OC)c2)cc1	1.1	-1	6	100	-7	0.9	.
Nc1c(N(Cc2ccco2)C(=O)c2ccccc2F)c(=O)[nH]c(=O)n1Cc1ccccc1	.	.	.	102	.	.	.
CC(=O)Nc1cccc(-c2ccnc3c2CC(C)(C(=O)Nc2cccc(C(F)(F)F)c2)O3)c1 (centres undefined)	.	.	.	103	.	.	97
CCSC1=NCCN1S(=O)(=O)c1ccc(Cl)cc1	1.1	0	0	105	-8	0.9	.
CCc1noc(C)c1C(=O)N1CCCC(N2CCN(c3cccc(Cl)c3)CC2)C1 (centres undefined)	.	.	.	94	.	.	.
COC(=O)C1CCN(S(=O)(=O)c2ccc(Br)s2)CC1	.	.	.	90	.	.	97
CC(NC(=O)COc1ccc(/C=N/NS(=O)(=O)c2ccccc2)cc1)c1ccccc1 (centres undefined)	1.1	0	1	69*	-8	0.8	99
CC1(C(=O)NS(=O)(=O)Cc2ccccc2C(F)(F)F)CCN1C(=O)c1cccc(F)c1 (centres undefined)	.	.	.	98	.	.	.
CCn1c(SCC(=O)n2c(C)c(C)c3ccccc32)nnc1-c1ccco1	1	2	39	73*	-3	0.9	99
Cn1c(=O)c2[nH]c(SCc3cccnc3)nc2n(C)c1=S	.	.	.	95	.	.	.
Cn1nc(-c2ccc(C(=O)N3CCN(CCO)CC3)cc2)c2ccccc2c1=O	1.1	0	1	72*	-9	1	97
SMILES	FLuc stim CS	ABCB1 inh	ABCG2 block	ABCB6 inh MLPCN	FLuc inh counter	Diaph act CS	ABCB6 blocker 1
CC1(C)CC(=O)C=C(Nc2cc(-c3ccccc3)[nH]n2)C1	1	0	1	47*	4	0.9	100
CCN1C(=O)CSc2ccc(C(=O)NCc3ccco3)cc21	1	1	51	53*	-2	0.8	101
Cc1noc(C(=O)N2CCN(Cc3ccc4c(c3)OCO4)CC2)c1Cl	.	.	.	102	.	.	.
CC(=O)c1cccc(NC(=O)c2ccc3c(Cl)c4c(nc3c2)CCCC4)c1	0.8	1	1	73*	20	0.8	102
CCNc1oc(-c2ccc(OC)cc2)nc1S(=O)(=O)c1ccc(Br)cc1	1.1	0	2	90	-9	0.8	.
COc1ccc(CNC(=O)C2CCCN(c3ncnc4c3nc3n4CCCCC3)C2)cc1 (centres undefined)	.	.	.	97	.	.	.
CCOc1ccc(S(=O)(=O)N2CCN(C(=O)c3cc(S(=O)(=O)N4CCOCC4)ccc3C)CC2)cc1	.	.	.	68*	.	.	103
Cc1cccc(C(O)c2ncc(-c3ccccc3F)[nH]2)c1C (centres undefined)	.	.	.	90	.	.	.
Cn1c(=O)c2ncn(CC(=O)NCCOc3ccc(C(C)(C)C)cc3)c2n(C)c1=O	1	1	4	87	0	0.9	.
Cc1cnc(C(=O)OCc2ccc(Br)cc2)cn1	.	.	.	73*	.	.	104
Cc1occc1-c1nnc(-c2cc([N+](=O)[O-])cc([N+](=O)[O-])c2)o1	1	0	1	103	-4	1	.
O=c1c2c(-c3cccs3)csc2ncn1-c1ccccc1	1	0	2	47*	0	0.9	97
Cc1c(C(=O)N2CCN(S(=O)(=O)c3cc(F)ccc3F)CC2)oc2ccccc12	.	.	.	95	.	.	.
CC1(C)CC(=O)C=C(c2cccc(O)c2)C1	.	.	.	104	.	.	.
CC(=O)Oc1cccc(/C=C2\Sc3ccccc3C2=O)c1	.	.	.	72*	.	.	96
O=C(NCc1ccc2c(c1)OCO2)c1ccc(Cl)c(S(=O)(=O)N2CCOCC2)c1	1	0	1	53*	-2	1	101
Cc1cc(O)ccc1Nc1nc(-c2cccnc2)cs1	.	.	.	97	.	.	.
CC(C)(C)c1ccc(CC(=O)N2CCC2(C)C(=O)NS(=O)(=O)c2ccccc2C(F)(F)F)cc1 (centres undefined)	.	.	.	86	.	.	100
CCN(CC)C(=O)[C@H]1CC(CC(=O)NCc2ccc(OC)c(OC)c2)C(=O)N2CCc3c([nH]c4ccc(OC)cc34)[C@]12C (some centres undefined)	.	.	.	64*	.	.	100
CCCCCN(C(=O)CCC(=O)OCc1cc(C)ccc1C)c1c(N)n(CCCC)c(=O)[nH]c1=O	.	.	.	99	.	.	100
COc1cccc(-c2nc(NC(C)C)c3ccccc3n2)c1O	1	0	1	49*	1	0.7	99
O=C(Nc1cccc(Cl)c1)c1cc2c(=O)n3ccccc3nc2s1	.	.	.	93	.	.	104
C(=C\c1ccccc1)/CN1CCN(C(c2cc3ccccc3o2)c2nnnn2Cc2ccccc2)CC1 (centres undefined)	.	.	.	102	.	.	.
